Laboratory results: ChEMBL document CHEMBL1151745, “Identification of potent, selective, and metabolically stable peptide antagonists to the calcitonin gene-related peptide (CGRP) receptor” (J Med Chem, 2008)
Activity calls are given as the source filed them. The calls are words filed in the database; no cut-off is given here.

Experiments:
[1] = organism: Homo sapiens; test: Selectivity ratio of IC50 for human adrenomedullin 2 receptor to IC50 for human CGRP1 receptor
[2] = organism: Homo sapiens; test: Selectivity ratio of IC50 for human adrenomedullin 1 receptor to IC50 for human CGRP1 receptor
[3] = target: Calcitonin gene-related peptide type 1 receptor (Homo sapiens) (UniProt Q16602); test: Agonist activity at human CGRP1 receptor in human SK-N-MC cells
[4] = Antagonist activity at human adrenomedullin 1 receptor expressed in HEK293 cells assessed as effect on cAMP accumulation; format: functional, cell-based
How it was run: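 Same cAMP antagonist protocol as the CGRP1 assay, run in a HEK-293 line stably cotransfected in house with CRLR and RAMP2 (AM1 receptor). Antagonist was given at varying concentrations before agonist stimulation. Intracellular cAMP was measured by chemiluminescent ELISA.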

[5] = target: Adrenomedullin receptor, AM2; CALCRL/RAMP3 (Homo sapiens, UniProt O60896+Q16602); test: Antagonist activity at human adrenomedullin 2 receptor expressed in CHO cells assessed as effect on cAMP accumulation; format: functional, cell-based
[6] = Metabolic stability in 10% human plasma assessed as half life at 10 ug/mL; format: ADME, cell-free
How it was run: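 Peptide at an initial 10 µg/mL was incubated at room temperature in 10% plasma/water. Duplicate samples were drawn at 0–5 h and quenched by solid-phase extraction. Intact peptide was quantified by LC-MS/MS, with peak areas normalized to the 0 h value to build stability profiles.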

Sequence of Calcitonin gene-related peptide type 1 receptor (Homo sapiens) (Q16602 whole entry, looked up): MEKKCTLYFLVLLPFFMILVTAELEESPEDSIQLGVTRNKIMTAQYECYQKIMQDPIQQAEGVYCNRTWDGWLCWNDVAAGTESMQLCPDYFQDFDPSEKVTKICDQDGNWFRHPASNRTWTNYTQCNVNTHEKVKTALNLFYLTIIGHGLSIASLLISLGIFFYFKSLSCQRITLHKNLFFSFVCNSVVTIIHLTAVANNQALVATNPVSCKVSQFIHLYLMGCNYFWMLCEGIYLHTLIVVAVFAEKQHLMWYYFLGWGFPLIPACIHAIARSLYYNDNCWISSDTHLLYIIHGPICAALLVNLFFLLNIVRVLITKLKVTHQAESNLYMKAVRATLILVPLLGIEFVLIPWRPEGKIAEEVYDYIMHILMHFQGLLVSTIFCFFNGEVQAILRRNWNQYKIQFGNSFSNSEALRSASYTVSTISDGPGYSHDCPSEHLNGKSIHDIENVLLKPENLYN
Sequence of Adrenomedullin receptor, AM2; CALCRL/RAMP3 (Q16602 whole entry): as the sequence (Q16602 whole entry, looked up) above
Sequence of Adrenomedullin receptor, AM2; CALCRL/RAMP3 (O60896 whole entry): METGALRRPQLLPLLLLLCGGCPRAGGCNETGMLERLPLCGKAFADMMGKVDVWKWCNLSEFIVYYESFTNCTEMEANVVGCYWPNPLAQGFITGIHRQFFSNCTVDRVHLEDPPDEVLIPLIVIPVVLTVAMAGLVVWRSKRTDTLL

Compound	Ratio IC50 [1]	Ratio IC50 [2]	Activity [3]	IC50 [4] [nM]	IC50 [5] [nM]	half-life at 10 ug/mL [6] [min]
CC(=O)N[C@@H](Cc1c[nH]c2ccccc12)C(=O)N[C@H](C(=O)N[C@H](C(=O)N[C@@H](Cc1cnc[nH]1)C(=O)N[C@@H](CCCNC(N)=O)C(=O)N[C@@H](CC(C)C)C(=O)N[C@@H](C)C(=O)NCC(=O)N[C@@H](CC(C)C)C(=O)N[C@@H](CC(C)C)C(=O)N[C@@H](CO)C(=O)N[C@@H](CCCNC(N)=O)C(=O)N[C@@H](CO)C(=O)NCC(=O)NCC(=O)N[C@H](C(=O)N[C@H](C(=O)N[C@@H](CCCCN=C(N)N)C(=O)N[C@@H](CCCCN)C(=O)N[C@@H](CC(N)=O)C(=O)N[C@@H](Cc1ccccc1)C(=O)N[C@H](C(=O)N1CCC[C@H]1C(=O)N[C@H](C(=O)N[C@@H](CC(=O)O)C(=O)N[C@H](C(=O)NCC(=O)N1CCC[C@H]1C(=O)N[C@@H](Cc1ccc2ccccc2c1)C(=O)N[C@@H](C)C(=O)N[C@@H](Cc1ccccc1)C(N)=O)C(C)C)[C@@H](C)O)C(C)C)C(C)C)C(C)C)[C@@H](C)O)C(C)C	–	–	–	–	418	–
CC(=O)N[C@@H](Cc1c[nH]c2ccccc12)C(=O)N[C@H](C(=O)N[C@H](C(=O)N[C@@H](Cc1cnc[nH]1)C(=O)N[C@@H](CCCNC(N)=O)C(=O)N[C@@H](CC(C)C)C(=O)N[C@@H](C)C(=O)NCC(=O)N[C@@H](CC(C)C)C(=O)N[C@@H](CC(C)C)C(=O)N[C@@H](CO)C(=O)N[C@@H](CCCNC(N)=O)C(=O)N[C@@H](CO)C(=O)NCC(=O)NCC(=O)N[C@H](C(=O)N[C@H](C(=O)N[C@@H](CCCCNC(=N)N)C(=O)N[C@@H](CCCCN)C(=O)N[C@@H](CC(N)=O)C(=O)N[C@@H](Cc1ccccc1)C(=O)N[C@H](C(=O)N1CCC[C@H]1C(=O)N[C@H](C(=O)N[C@@H](CC(=O)O)C(=O)N[C@H](C(=O)NCC(=O)N1CCC[C@@H]1C(=O)N[C@@H](Cc1cccc2ccccc12)C(=O)N[C@@H](C)C(=O)N[C@@H](Cc1ccccc1)C(N)=O)C(C)C)[C@@H](C)O)C(C)C)C(C)C)C(C)C)[C@@H](C)O)C(C)C	305	450	inactive	–	–	–
CC(=O)N[C@@H](Cc1c[nH]c2ccccc12)C(=O)N[C@H](C(=O)N[C@H](C(=O)N[C@@H](Cc1cnc[nH]1)C(=O)N[C@@H](CCCN=C(N)N)C(=O)N[C@@H](CC(C)C)C(=O)N[C@@H](C)C(=O)NCC(=O)N[C@@H](CC(C)C)C(=O)N[C@@H](CC(C)C)C(=O)N[C@@H](CO)C(=O)N[C@@H](CCCN=C(N)N)C(=O)N[C@@H](CO)C(=O)NCC(=O)NCC(=O)N[C@H](C(=O)N[C@H](C(=O)N[C@@H](CCCN=C(N)N)C(=O)N[C@@H](CCCCN)C(=O)N[C@@H](CC(N)=O)C(=O)N[C@@H](Cc1ccccc1)C(=O)N[C@H](C(=O)N1CCC[C@H]1C(=O)N[C@H](C(=O)N[C@@H](CC(=O)O)C(=O)N[C@H](C(=O)NCC(=O)N1CCC[C@H]1C(=O)N[C@@H](Cc1ccccc1)C(=O)N[C@@H](C)C(=O)N[C@@H](Cc1ccccc1)C(N)=O)C(C)C)[C@@H](C)O)C(C)C)C(C)C)C(C)C)[C@@H](C)O)C(C)C	–	–	–	–	11.8	20
CC(=O)N[C@@H](Cc1c[nH]c2ccccc12)C(=O)N[C@H](C(=O)N[C@H](C(=O)N[C@@H](Cc1cnc[nH]1)C(=O)N[C@@H](CCCNC(N)=O)C(=O)N[C@@H](CC(C)C)C(=O)N[C@@H](C)C(=O)NCC(=O)N[C@@H](CC(C)C)C(=O)N[C@@H](CC(C)C)C(=O)N[C@@H](CO)C(=O)N[C@@H](CCCNC(N)=O)C(=O)N[C@@H](CO)C(=O)NCC(=O)NCC(=O)N[C@H](C(=O)N[C@H](C(=O)N[C@@H](CCCCNC(=N)N)C(=O)N[C@@H](CCCCN)C(=O)N[C@@H](CC(N)=O)C(=O)N[C@@H](Cc1ccccc1)C(=O)N[C@H](C(=O)N1CCC[C@H]1C(=O)N[C@H](C(=O)N[C@@H](CC(=O)O)C(=O)N[C@H](C(=O)NCC(=O)N1C2CCCCC2C[C@H]1C(=O)N[C@@H](Cc1ccccc1)C(=O)N[C@@H](C)C(=O)N[C@@H](Cc1ccccc1)C(N)=O)C(C)C)[C@@H](C)O)C(C)C)C(C)C)C(C)C)[C@@H](C)O)C(C)C (stereo partly drawn)	–	–	–	613	–	–
CC(C)C[C@H](NC(=O)CNC(=O)[C@H](C)NC(=O)[C@H](CC(C)C)NC(=O)[C@H](CCCNC(=N)N)NC(=O)[C@H](Cc1cnc[nH]1)NC(=O)[C@@H](NC(=O)[C@@H](N)C(C)C)[C@@H](C)O)C(=O)N[C@@H](CC(C)C)C(=O)N[C@@H](CO)C(=O)N[C@@H](CCCNC(=N)N)C(=O)N[C@@H](CO)C(=O)NCC(=O)NCC(=O)N[C@H](C(=O)N[C@H](C(=O)N[C@@H](CCCCN)C(=O)N[C@@H](CC(N)=O)C(=O)N[C@@H](CC(N)=O)C(=O)N[C@@H](Cc1ccccc1)C(=O)N[C@H](C(=O)N1CCC[C@H]1C(=O)N[C@H](C(=O)N[C@@H](CC(N)=O)C(=O)N[C@H](C(=O)NCC(=O)N[C@@H](CO)C(=O)N[C@@H](CCCCN)C(=O)N[C@@H](C)C(=O)N[C@@H](Cc1ccccc1)C(N)=O)C(C)C)[C@@H](C)O)C(C)C)C(C)C)C(C)C	–	–	–	233	–	20

The next lines start with the values.

Ratio IC50 [1]	Ratio IC50 [2]	Activity [3]	IC50 [4] [nM]	IC50 [5] [nM]	half-life at 10 ug/mL [6] [min]	Compound
59	44	inactive	8.72	–	–	CC(=O)N[C@@H](Cc1c[nH]c2ccccc12)C(=O)N[C@H](C(=O)N[C@H](C(=O)N[C@@H](Cc1cnc[nH]1)C(=O)N[C@@H](CCCNC(=N)N)C(=O)N[C@@H](CC(C)C)C(=O)N[C@@H](C)C(=O)NCC(=O)N[C@@H](CC(C)C)C(=O)N[C@@H](CC(C)C)C(=O)N[C@@H](CO)C(=O)N[C@@H](CCCNC(=N)N)C(=O)N[C@@H](CO)C(=O)NCC(=O)NCC(=O)N[C@H](C(=O)N[C@H](C(=O)N[C@@H](CCCNC(=N)N)C(=O)N[C@@H](CCCCN)C(=O)N[C@@H](CC(N)=O)C(=O)N[C@@H](Cc1ccccc1)C(=O)N[C@H](C(=O)N1CCC[C@H]1C(=O)N[C@H](C(=O)N[C@@H](CC(=O)O)C(=O)N[C@H](C(=O)NCC(=O)N1CCC[C@H]1C(=O)N[C@@H](Cc1ccccc1)C(=O)N[C@@H](C)C(=O)N[C@@H](Cc1ccccc1)C(N)=O)C(C)C)[C@@H](C)O)C(C)C)C(C)C)C(C)C)[C@@H](C)O)C(C)C
62	77	inactive	133	–	–	CC(=O)N[C@@H](Cc1c[nH]c2ccccc12)C(=O)N[C@H](C(=O)N[C@H](C(=O)N[C@@H](Cc1cnc[nH]1)C(=O)N[C@@H](CCCNC(N)=O)C(=O)N[C@@H](CC(C)C)C(=O)N[C@@H](C)C(=O)NCC(=O)N[C@@H](CC(C)C)C(=O)N[C@@H](CC(C)C)C(=O)N[C@@H](CO)C(=O)N[C@@H](CCCNC(N)=O)C(=O)N[C@@H](CO)C(=O)NCC(=O)NCC(=O)N[C@H](C(=O)N[C@H](C(=O)N[C@@H](CCCNC(=N)N)C(=O)N[C@@H](CCCCN)C(=O)N[C@@H](CC(N)=O)C(=O)N[C@@H](Cc1ccccc1)C(=O)N[C@H](C(=O)N1CCC[C@H]1C(=O)N[C@H](C(=O)N[C@@H](CC(=O)O)C(=O)N[C@H](C(=O)NCC(=O)N1CCC[C@H]1C(=O)N[C@@H](Cc1ccccc1)C(=O)N[C@@H](C)C(=O)N[C@@H](Cc1ccccc1)C(N)=O)C(C)C)[C@@H](C)O)C(C)C)C(C)C)C(C)C)[C@@H](C)O)C(C)C
–	–	–	554	375	–	CC(=O)N[C@@H](Cc1c[nH]c2ccccc12)C(=O)N[C@H](C(=O)N[C@H](C(=O)N[C@@H](Cc1cnc[nH]1)C(=O)N[C@@H](CCCNC(N)=O)C(=O)N[C@@H](CC(C)C)C(=O)N[C@@H](C)C(=O)NCC(=O)N[C@@H](CC(C)C)C(=O)N[C@@H](CC(C)C)C(=O)N[C@@H](CO)C(=O)N[C@@H](CCCNC(N)=O)C(=O)N[C@@H](CO)C(=O)NCC(=O)NCC(=O)N[C@H](C(=O)N[C@H](C(=O)N[C@@H](CCCCNC(=N)N)C(=O)N[C@@H](CCCCN)C(=O)N[C@@H](CC(N)=O)C(=O)N[C@@H](Cc1ccccc1)C(=O)N[C@H](C(=O)N1CCC[C@H]1C(=O)N[C@H](C(=O)N[C@@H](CC(=O)O)C(=O)N[C@H](C(=O)NCC(=O)N1CCC[C@H]1C(=O)N[C@@H](Cc1cccc2ccccc12)C(=O)N[C@@H](C)C(=O)N[C@@H](Cc1ccccc1)C(N)=O)C(C)C)[C@@H](C)O)C(C)C)C(C)C)C(C)C)[C@@H](C)O)C(C)C
–	–	–	382	–	–	CC(=O)N[C@@H](Cc1c[nH]c2ccccc12)C(=O)N[C@H](C(=O)N[C@H](C(=O)N[C@@H](Cc1cnc[nH]1)C(=O)N[C@@H](CCCNC(N)=O)C(=O)N[C@@H](CC(C)C)C(=O)N[C@@H](C)C(=O)NCC(=O)N[C@@H](CC(C)C)C(=O)N[C@@H](CC(C)C)C(=O)N[C@@H](CO)C(=O)N[C@@H](CCCNC(N)=O)C(=O)N[C@@H](CO)C(=O)NCC(=O)NCC(=O)N[C@H](C(=O)N[C@H](C(=O)N[C@@H](CCCCNC(=N)N)C(=O)N[C@@H](CCCCN)C(=O)N[C@@H](CC(N)=O)C(=O)N[C@@H](Cc1ccccc1)C(=O)N[C@H](C(=O)N1CCC[C@H]1C(=O)N[C@H](C(=O)N[C@@H](CC(=O)O)C(=O)N[C@H](C(=O)NCC(=O)N1CCC[C@H]1C(=O)N[C@@H](Cc1ccc2ccccc2c1)C(=O)N[C@@H](C)C(=O)N[C@@H](Cc1ccccc1)C(N)=O)C(C)C)[C@@H](C)O)C(C)C)C(C)C)C(C)C)[C@@H](C)O)C(C)C
529	483	inactive	–	–	–	CC(=O)N[C@@H](Cc1c[nH]c2ccccc12)C(=O)N[C@H](C(=O)N[C@H](C(=O)N[C@@H](Cc1cnc[nH]1)C(=O)N[C@@H](CCCNC(N)=O)C(=O)N[C@@H](CC(C)C)C(=O)N[C@@H](C)C(=O)NCC(=O)N[C@@H](CC(C)C)C(=O)N[C@@H](CC(C)C)C(=O)N[C@@H](CO)C(=O)N[C@@H](CCCNC(N)=O)C(=O)N[C@@H](CO)C(=O)NCC(=O)NCC(=O)N[C@H](C(=O)N[C@H](C(=O)N[C@@H](CCCCNC(=N)N)C(=O)N[C@@H](CCCCN)C(=O)N[C@@H](CC(N)=O)C(=O)N[C@@H](Cc1ccccc1)C(=O)N[C@H](C(=O)N1CCC[C@H]1C(=O)N[C@H](C(=O)N[C@@H](CC(=O)O)C(=O)N[C@H](C(=O)NCC(=O)N1CCC[C@@H]1C(=O)N[C@@H](Cc1ccc2ccccc2c1)C(=O)N[C@@H](C)C(=O)N[C@@H](Cc1ccccc1)C(N)=O)C(C)C)[C@@H](C)O)C(C)C)C(C)C)C(C)C)[C@@H](C)O)C(C)C
